The target of data set [1] is T1, Zinc finger protein GLI1 (Homo sapiens) (UniProt P08151).
T1 sequence (whole entry): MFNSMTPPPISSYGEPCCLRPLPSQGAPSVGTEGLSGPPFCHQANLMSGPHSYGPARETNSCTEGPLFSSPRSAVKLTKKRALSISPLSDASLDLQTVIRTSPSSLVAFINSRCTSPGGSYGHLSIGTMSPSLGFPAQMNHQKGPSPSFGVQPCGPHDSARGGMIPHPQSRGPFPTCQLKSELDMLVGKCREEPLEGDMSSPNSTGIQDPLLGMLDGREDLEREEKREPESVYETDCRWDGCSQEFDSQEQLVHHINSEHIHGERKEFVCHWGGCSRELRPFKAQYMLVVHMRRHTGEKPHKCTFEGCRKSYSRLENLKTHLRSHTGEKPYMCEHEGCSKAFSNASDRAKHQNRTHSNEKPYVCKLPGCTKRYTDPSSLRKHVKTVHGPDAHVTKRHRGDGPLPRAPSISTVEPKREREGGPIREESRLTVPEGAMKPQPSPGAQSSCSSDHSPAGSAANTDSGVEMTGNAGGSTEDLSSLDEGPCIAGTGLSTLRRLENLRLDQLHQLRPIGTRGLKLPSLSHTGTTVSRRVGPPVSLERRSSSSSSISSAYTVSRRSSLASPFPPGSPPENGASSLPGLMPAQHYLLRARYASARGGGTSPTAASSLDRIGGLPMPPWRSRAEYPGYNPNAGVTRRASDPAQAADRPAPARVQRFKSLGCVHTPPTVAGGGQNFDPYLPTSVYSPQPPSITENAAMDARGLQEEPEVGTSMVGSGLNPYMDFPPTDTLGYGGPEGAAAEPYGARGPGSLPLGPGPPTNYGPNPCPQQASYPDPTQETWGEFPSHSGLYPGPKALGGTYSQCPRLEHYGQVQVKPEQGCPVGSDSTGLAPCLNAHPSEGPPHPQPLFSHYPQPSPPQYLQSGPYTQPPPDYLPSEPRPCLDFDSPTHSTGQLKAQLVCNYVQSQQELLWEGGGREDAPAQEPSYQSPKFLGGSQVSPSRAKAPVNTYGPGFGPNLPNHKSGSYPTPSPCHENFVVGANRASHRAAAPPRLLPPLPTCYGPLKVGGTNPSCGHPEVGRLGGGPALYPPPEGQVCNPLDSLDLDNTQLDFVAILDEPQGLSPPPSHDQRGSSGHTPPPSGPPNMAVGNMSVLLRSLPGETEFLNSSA
Kind of data set: Inhibition of Shh-N-induced Gli1 (unknown origin) expressed in mouse Shh Light2 cells assessed as Gli1-mediated mediated transcription up to 50 uM incubated for 30 hrs by firefly luciferase assay. It is filed as cell-based. Put shortly: (§1)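 Shh-LIGHT2 cells (NIH-3T3 clone stably carrying Gli-dependent firefly and constitutive Renilla luciferase) treated 30 h with graded compound concentrations in Shh-N conditioned medium; firefly luminescence read as percent inhibition versus Shh-N-stimulated DMSO control. Cyclopamine 10 µM positive control. Three independent experiments in triplicate, mean ± SD.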

Data set [2] has as its target T1, Zinc finger protein GLI1 (Homo sapiens). Kind of data set: Inhibition of Gli1 (unknown origin) expression in mouse Shh Light2 cells at 1 to 100 uM by Western blot analysis. It is filed as cell-based. Put shortly: (§2)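 Gli1 protein immunoblotted in Shh-N-stimulated Shh-LIGHT2 cells after treatment with varying doses or 100 µM compound; GAPDH loading control; Shh-N-stimulated DMSO-treated cells as control; cyclopamine 10 µM positive control.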
A general note: Immunoblotting shows a protein as a band on a membrane.

In data set [3] the test system is Shh Light II. Kind of data set: Effect on SHH expression in mouse Shh Light2 cells at 25 to 50 uM after 24 hrs by Western blot analysis. It is filed as functional, cell-based. Put shortly: (§3)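 Shh-LIGHT2 cells treated 24 h, then SHH and SuFu protein levels assessed by western blotting.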
Data set [4] has as its system Shh Light II. Put plainly: Cytotoxicity against mouse Shh Light2 cells up to 150 uM after 40 hrs by MTT assay. The format is cell-based. Put shortly: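 MTT viability in Shh-LIGHT2 cells (NIH-3T3 clone with Gli-dependent firefly and constitutive Renilla luciferase reporters) after 40 h exposure to doses up to 150 μM, under the same conditions as the Hh reporter assay.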

In data set [5] the test system is Shh Light II. Put plainly: Effect on SuFu expression in mouse Shh Light2 cells at 25 to 50 uM after 24 hrs by Western blot analysis. It is filed as functional, cell-based. In outline: as §3
Data set [6] concerns Shh Light II. Kind of data set: Effect on Ptch1 expression in mouse Shh Light2 cells at 25 to 50 uM after 24 hrs by Western blot analysis. The format is functional, cell-based.
For data set [7], the species on record is Mus musculus. To be noted: 0.5 to 50 uM.
Data set [8] concerns Shh Light II. Put plainly: Effect on Smo expression in mouse Shh Light2 cells at 75 to 100 uM after 24 hrs by Western blot analysis. It is filed as functional, cell-based.
In data set [9] the test system is Shh Light II. Kind of data set: Effect on Ptch1 expression in mouse Shh Light2 cells at 75 to 100 uM after 24 hrs by Western blot analysis. It is filed as functional, cell-based.
In data set [10] the test system is Shh Light II. Put plainly: Effect on SuFu expression in mouse Shh Light2 cells at 75 to 100 uM after 24 hrs by Western blot analysis. The format is functional, cell-based.
The test system of data set [11] is Shh Light II. Kind of data set: Effect on SHH expression in mouse Shh Light2 cells at 75 to 100 uM after 24 hrs by Western blot analysis. The format is functional, cell-based.
Data set [12] concerns the target T1, Zinc finger protein GLI1 (Homo sapiens). Put plainly: Inhibition of Shh-N-induced Gli1 (unknown origin) expressed in mouse Shh Light2 cells assessed as Gli1-mediated mediated transcription at 50 uM incubated for 30 hrs by firefly luciferase assay. It is filed as cell-based. Put shortly: as §1
Data set [13] concerns Shh Light II. Put plainly: Cell cycle arrest in mouse Shh Light2 cells assessed as accumulation at G0/G1 phase at 30 uM after 30 to 48 hrs by propidium iodide staining-based flow cytometry (reference value: 86.2%). It is filed as functional.
The test system of data set [14] is Shh Light II. Kind of data set: Cell cycle arrest in mouse Shh Light2 cells assessed as accumulation at G2/M phase at 30 uM after 30 to 48 hrs by propidium iodide staining-based flow cytometry (reference value: 6.7%). It is filed as functional. (In general: A flow cytometer gives signals particle by particle.)
In data set [15] the test system is Shh Light II. Put plainly: Cell cycle arrest in mouse Shh Light2 cells assessed as accumulation at S phase at 30 uM after 30 to 48 hrs by propidium iodide staining-based flow cytometry (reference value: 3.6%). It is filed as functional.
The subject of data set [16] is Shh Light II. Put plainly: Cell cycle arrest in mouse Shh Light2 cells assessed as accumulation at subG0 phase at 30 uM after 30 to 48 hrs by propidium iodide staining-based flow cytometry (reference value: 3.4%). It is filed as functional.
Data set [17] relates to Shh Light II. Put plainly: Cell cycle arrest in mouse Shh Light2 cells assessed as accumulation at G0/G1 phase at 100 uM after 30 to 48 hrs by propidium iodide staining-based flow cytometry (reference value: 86.2%). It is filed as functional.
Data set [18] concerns Shh Light II. Kind of data set: Cell cycle arrest in mouse Shh Light2 cells assessed as accumulation at G2/M phase at 100 uM after 30 to 48 hrs by propidium iodide staining-based flow cytometry (reference value: 6.7%). It is filed as functional.
For data set [19], the system named is Shh Light II. Put plainly: Cell cycle arrest in mouse Shh Light2 cells assessed as accumulation at S phase at 100 uM after 30 to 48 hrs by propidium iodide staining-based flow cytometry (reference value: 3.6%). The format is functional.
The subject of data set [20] is Shh Light II. Kind of data set: Cell cycle arrest in mouse Shh Light2 cells assessed as accumulation at subG0 phase at 100 uM after 30 to 48 hrs by propidium iodide staining-based flow cytometry (reference value: 3.4%). The format is functional.
For data set [21], the target named is T1, Zinc finger protein GLI1 (Homo sapiens). Put plainly: Inhibition of Gli1 (unknown origin) expression in mouse Shh Light2 cells at 100 uM by Western blot analysis. The format is cell-based. Put shortly: as §2
Data set [22] deals with Shh Light II. Put plainly: Cell cycle arrest in mouse Shh Light2 cells assessed as accumulation at G0/G1 phase at 10 uM after 30 to 48 hrs by propidium iodide staining-based flow cytometry (reference value: 86.2%). It is filed as functional.
Data set [23] concerns Shh Light II. Put plainly: Cell cycle arrest in mouse Shh Light2 cells assessed as accumulation at G2/M phase at 10 uM after 30 to 48 hrs by propidium iodide staining-based flow cytometry (reference value: 6.7%). It is filed as functional.
The subject of data set [24] is Shh Light II. Kind of data set: Cell cycle arrest in mouse Shh Light2 cells assessed as accumulation at S phase at 10 uM after 30 to 48 hrs by propidium iodide staining-based flow cytometry (reference value: 3.6%). The format is functional.
Data set [25] relates to Shh Light II. Kind of data set: Cell cycle arrest in mouse Shh Light2 cells assessed as accumulation at subG0 phase at 10 uM after 30 to 48 hrs by propidium iodide staining-based flow cytometry (reference value: 3.4%). It is filed as functional.

Structures are written as SMILES. Activity calls are given as the source filed them. The rule behind the calls is not given here.

As to `O=C(O)C1CCCCN1` (configuration not stated), the inhibition result in [1] and in data set [2] was “inactive” throughout.

For `CN(C)C(=O)C1CCCNN1` (configuration not stated), the result in data set [3], in data set [5] and in data set [6] was inactive. The Activity entry in data set [4] is recorded as “Non-Toxic”. Also, the inhibition – broadly, the relative decrease from the control value, in per cent – in data set [7] was “inactive”.

In the case of `O=C(O)C1CCCNN1` (configuration not stated), the Activity entry is recorded as “Non-Toxic” in [4]; 82.9% in [13]; 7.8% in data set [14]; 4.4% in data set [15]; 4.7% in [16]; 81.3% in data set [17]. The Activity in data set [18] amounted to 8.3%; in [19] it was 4.9%; in [20], 5.2%. In addition, the result in data set [8], in [9], in data set [10] and in data set [11] was inactive. The inhibition is below 50% in data set [12] and “Dose-dependent effect” in data set [2].

With `NC(=O)C1CCCNN1` (configuration not stated), the result in [3], in data set [5] and in data set [6] was inactive. The Activity result in data set [4] is recorded as “Non-Toxic”. In data set [7], the inhibition result was “inactive”.

Consider `COC(=O)C1CCCNN1` (configuration not stated), for which the inhibition entry in data set [12] and in data set [21] was “inactive” in each case.

In the case of `COC(=O)C1CCCCNN1` (configuration not stated), the inhibition result in data set [12] and in data set [21] was “inactive” each time.

In the case of `CC1=C2C[C@H]3[C@@H](CC=C4C[C@@H](O)CC[C@@]43C)[C@@H]2CC[C@]12O[C@@H]1C[C@H](C)CN[C@H]1[C@H]2C` [CYCLOPAMINE], the Activity in data set [22] worked out at 84.1%; in data set [23] it was 7.7%; in data set [24] it was 4.7%; in [25], 3.2%.

On to `O=C(O)C1CCCCNN1` (configuration not stated), for which the inhibition entry in data set [12] and in data set [21] was “inactive” each time.

The values are drawn from ChEMBL document CHEMBL4431354, “Piperazic acid derivatives inhibit Gli1 in Hedgehog signaling pathway” (Bioorg Med Chem Lett, 2016).
